≈ marks a conversion by molar mass, not a printed value.
Columns and labels:
[1] = tested on: Cryptococcus gattii species complex; assay: Antifungal activity against Cryptococcus gattii serotype C after 72 hrs by broth microdilution method; assay type: functional, Cryptococcus bacillisporus
Summary of the method: (§1)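 Isolates subcultured at least twice on Sabouraud dextrose agar; serotype by multiplex PCR, species confirmed on canavanine-glycine-bromothymol blue medium. CLSI M27-A2 broth microdilution in RPMI 1640 with MOPS, pH 7.0. Inoculum 0.5–2.5 × 10^3 cells/ml, 35°C. Final drug range 0.015–8 or 0.25–64 μg/ml. MIC at 72 h read as 50% turbidity reduction versus growth control, or 100% inhibition for the polyene.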

[2] = tested on: Cryptococcus gattii species complex; assay: Antifungal activity against Cryptococcus gattii after 72 hrs by broth microdilution method; assay type: functional, Cryptococcus bacillisporus; summary of the method: as §1
[3] = tested on: Cryptococcus neoformans; assay: Antifungal activity against Cryptococcus neoformans after 72 hrs by broth microdilution method; assay type: functional
Summary of the method: (§2)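 Isolates subcultured at least twice on Sabouraud dextrose agar; serotype assigned by multiplex PCR, species confirmed on canavanine-glycine-bromothymol blue medium. CLSI M27-A2 broth microdilution in RPMI 1640 buffered to pH 7.0 with MOPS, inoculum 0.5 × 10^3 to 2.5 × 10^3 cells/ml, 35°C. Final drug ranges were 0.015–8 or 0.25–64 μg/ml depending on agent. MIC read at 72 h as 50% turbidity reduction versus growth control, or as 100% inhibition for the polyene. C. krusei ATCC 6258 and C. parapsilosis ATCC 22019 served as QC strains.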

[4] = tested on: Cryptococcus neoformans; assay: Antifungal activity against Cryptococcus neoformans serotype A after 72 hrs by broth microdilution method; assay type: functional; summary of the method: as §2
[5] = tested on: Cryptococcus neoformans; assay: Antifungal activity against Cryptococcus neoformans serotype D after 72 hrs by broth microdilution method; assay type: functional; summary of the method: as §2
[6] = tested on: Cryptococcus gattii species complex; assay: Antifungal activity against Cryptococcus gattii serotype B after 72 hrs by broth microdilution method; assay type: functional, Cryptococcus bacillisporus; summary of the method: as §1
[7] = tested on: Cryptococcus neoformans; assay: Antifungal activity against Cryptococcus neoformans serotype AD after 72 hrs by broth microdilution method; assay type: functional; summary of the method: as §2

Structure (SMILES) | MIC50 [1] | MIC90 [1] | MIC50 [2] | MIC90 [2] | MIC50 [3] | MIC90 [3] | MIC50 [4] | MIC90 [4] | MIC50 [5] | MIC90 [5] | MIC50 [6] | MIC90 [6] | MIC50 [7] | MIC90 [7] | MIC [1] | MIC [3] | MIC [5] | MIC [7]
C[C@@H](c1ncncc1F)[C@](O)(Cn1cncn1)c1ccc(F)cc1F [VORICONAZOLE] | 0.125 µg/mL (≈ 0.358 µM) | 0.25 µg/mL (≈ 0.716 µM) | 0.125 µg/mL (≈ 0.358 µM) | 0.25 µg/mL (≈ 0.716 µM) | 0.06 µg/mL (≈ 0.172 µM) | 0.25 µg/mL (≈ 0.716 µM) | 0.06 µg/mL (≈ 0.172 µM) | 0.25 µg/mL (≈ 0.716 µM) | 0.03 µg/mL (≈ 0.0859 µM) | 0.25 µg/mL (≈ 0.716 µM) | 0.125 µg/mL (≈ 0.358 µM) | 0.25 µg/mL (≈ 0.716 µM) | 0.06 µg/mL (≈ 0.172 µM) | 0.125 µg/mL (≈ 0.358 µM) | – | – | – | –
C[C@@H]1[C@H](O)[C@@H](C)/C=C/C=C/C=C/C=C/C=C/C=C/C=C/[C@H](O[C@@H]2O[C@H](C)[C@@H](O)[C@H](N)[C@@H]2O)C[C@@H]2O[C@](O)(C[C@@H](O)C[C@@H](O)[C@H](O)CC[C@@H](O)C[C@@H](O)CC(=O)O[C@H]1C)C[C@H](O)[C@H]2C(=O)O [AMPHOTERICIN B] | 0.25 µg/mL (≈ 0.271 µM) | 0.5 µg/mL (≈ 0.541 µM) | 0.25 µg/mL (≈ 0.271 µM) | 0.25 µg/mL (≈ 0.271 µM) | 0.25 µg/mL (≈ 0.271 µM) | 0.5 µg/mL (≈ 0.541 µM) | 0.25 µg/mL (≈ 0.271 µM) | 0.5 µg/mL (≈ 0.541 µM) | – | – | 0.25 µg/mL (≈ 0.271 µM) | 0.25 µg/mL (≈ 0.271 µM) | 0.25 µg/mL (≈ 0.271 µM) | 0.25 µg/mL (≈ 0.271 µM) | – | – | – | –
C[C@@H](c1nc(-c2ccc(C#N)cc2)cs1)[C@](O)(Cn1cncn1)c1cc(F)ccc1F [ISAVUCONAZOLE] | < 0.015 µg/mL | 0.03 µg/mL (≈ 0.0686 µM) | 0.03 µg/mL (≈ 0.0686 µM) | 0.06 µg/mL (≈ 0.137 µM) | < 0.015 µg/mL | 0.06 µg/mL (≈ 0.137 µM) | 0.03 µg/mL (≈ 0.0686 µM) | 0.125 µg/mL (≈ 0.286 µM) | < 0.015 µg/mL | 0.03 µg/mL (≈ 0.0686 µM) | 0.03 µg/mL (≈ 0.0686 µM) | 0.06 µg/mL (≈ 0.137 µM) | < 0.015 µg/mL | 0.03 µg/mL (≈ 0.0686 µM) | < 0.015 µg/mL | < 0.015 µg/mL | < 0.015 µg/mL | < 0.015 µg/mL
Nc1nc(=O)[nH]cc1F [FLUCYTOSINE] | 2 µg/mL (≈ 15.5 µM) | 8 µg/mL (≈ 62 µM) | 2 µg/mL (≈ 15.5 µM) | 8 µg/mL (≈ 62 µM) | 4 µg/mL (≈ 31 µM) | 8 µg/mL (≈ 62 µM) | 4 µg/mL (≈ 31 µM) | 4 µg/mL (≈ 31 µM) | 4 µg/mL (≈ 31 µM) | 8 µg/mL (≈ 62 µM) | 2 µg/mL (≈ 15.5 µM) | 4 µg/mL (≈ 31 µM) | 4 µg/mL (≈ 31 µM) | 8 µg/mL (≈ 62 µM) | – | – | – | –
CC[C@@H]([C@H](C)O)n1ncn(-c2ccc(N3CCN(c4ccc(OC[C@@H]5CO[C@@](Cn6cncn6)(c6ccc(F)cc6F)C5)cc4)CC3)cc2)c1=O [POSACONAZOLE] | 0.03 µg/mL (≈ 0.0428 µM) | 0.06 µg/mL (≈ 0.0856 µM) | 0.03 µg/mL (≈ 0.0428 µM) | 0.125 µg/mL (≈ 0.178 µM) | 0.03 µg/mL (≈ 0.0428 µM) | 0.06 µg/mL (≈ 0.0856 µM) | 0.06 µg/mL (≈ 0.0856 µM) | 0.25 µg/mL (≈ 0.357 µM) | < 0.015 µg/mL | 0.06 µg/mL (≈ 0.0856 µM) | 0.03 µg/mL (≈ 0.0428 µM) | 0.125 µg/mL (≈ 0.178 µM) | 0.03 µg/mL (≈ 0.0428 µM) | 0.06 µg/mL (≈ 0.0856 µM) | – | – | < 0.015 µg/mL | –
OC(Cn1cncn1)(Cn1cncn1)c1ccc(F)cc1F [FLUCONAZOLE] | 2 µg/mL (≈ 6.53 µM) | 4 µg/mL (≈ 13.1 µM) | 2 µg/mL (≈ 6.53 µM) | 8 µg/mL (≈ 26.1 µM) | 2 µg/mL (≈ 6.53 µM) | 4 µg/mL (≈ 13.1 µM) | 2 µg/mL (≈ 6.53 µM) | 4 µg/mL (≈ 13.1 µM) | – | – | 2 µg/mL (≈ 6.53 µM) | 8 µg/mL (≈ 26.1 µM) | 2 µg/mL (≈ 6.53 µM) | 4 µg/mL (≈ 13.1 µM) | – | – | – | –

— ChEMBL document CHEMBL1275580, “Antifungal susceptibilities among different serotypes of Cryptococcus gattii and Cryptococcus neoformans” (2009)
